Results on three compounds are retold here after publication PMC5069578 (Journal of Clinical Pharmacology, 2016).

Counter-ions that a name gives are not always drawn. Like-named read-outs stand apart in the source and are kept apart here.

By half-life is commonly meant how long it takes for the measured level to halve. Higher therefore signals slow loss. The AUC(0-t) is exposure summed from dosing to a finite time, without extrapolation to infinity. Higher therefore signals more exposure. The term Cmax denotes the highest concentration seen after dosing. As a reminder, the Tmax is the time at which the peak concentration occurs.

For data set [1] the following is noted: under physiological conditions; cited from earlier work.
A short description of another data set: Safety and tolerability. The data set is classed as in vivo, human. In a few lines: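 Adverse events recorded throughout treatment and up to 30 days after last dose or start of subsequent antineoplastic therapy, graded by NCI CTCAE v4.03. Safety population comprised all patients given at least 1 dose of test compound (single 4-mg oral doses on days 1 and 15, fasted/fed crossover).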

For data set [2] the following is noted: cited from earlier work.
Data set [3] in a line: Biopharmaceutics Classification System. The data set is classed as physicochemical. To be noted: from solubility and permeability.
For data set [4] the following is noted: ref Takeda, data on file; cited from earlier work.
The format of data set [5] is in vivo, human. The following applies: for half-life / AUC(0-t) / Cmax / Tmax: human, plasma, 4 mg; for half-life: oral, Geometric mean (%CV) terminal half-life, N = 4; for AUC(0-t) / Cmax / Tmax: po, single 4-mg oral dose, n = 15; for AUC(0-t): Geometric mean AUC0-216 (%CV); for Cmax: Geometric mean Cmax (%CV); for Tmax: Median Tmax (range). In a few lines: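 Randomized 2-period, 2-sequence crossover: 4-mg immediate-release capsule on day 1 and day 15, either fasted (~10 h overnight) or fed (high-fat meal begun ≥30 min predose), alternating between periods; no food 4 h postdose. Plasma sampled predose to 216 h, LC-MS/MS (linear 0.5–500 ng/mL). Noncompartmental parameters; log AUC0-216 and Cmax by ANOVA (treatment, sequence, period fixed; patient-within-sequence random), back-transformed LS-mean ratios with 90% CIs.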

For data set [6] the following is noted: ref Takeda, data on file; cited from earlier work. The source holds these as a separate data set.
The conditions of data set [7]: healthy volunteers and patients with advanced solid tumors; cited from earlier work.
Where [8] appears, read: fed vs fasted, ANOVA on log-transformed values.

`CC(C)C[C@H](NC(=O)CNC(=O)c1cc(Cl)ccc1Cl)B1OC(=O)C(CC(=O)O)(CC(=O)O)O1` [ixazomib citrate]: the “Hydrolysis to the biologically active boronic acid, ixazomib” value in data set [1] was “rapid hydrolysis”.
In the case of `CC(C)C[C@H](NC(=O)CNC(=O)c1cc(Cl)ccc1Cl)B(O)O` [ixazomib], in “Safety and tolerability” (3 on-study deaths), the “On-study deaths considered related to ixazomib” value was “None”. In addition, in the data set “Safety and tolerability” (24 patients), the “Drug-related, reversible grade 1 peripheral neuropathy” value came out at 1 case; the “Patients with TEAEs resulting in dose reduction” value is given as 4%; the “Patients with any-grade drug-related TEAEs” value is reported as 83%; the “Patients with any-grade drug-related fatigue” value was 25%. In “Safety and tolerability” (24 patients), the “Patients with any-grade drug-related nausea” value was 50%, the “Patients with any-grade drug-related vomiting” value stood at 58%, the “Patients with at least 1 grade ≥3 TEAE” value came out at 54% and the “Patients with at least 1 grade ≥3 drug-related TEAE” value is recorded as 21%. For the same compound, in “Safety and tolerability” (24 patients), the “Patients with drug-related serious AE” value amounted to 8%, the “Patients with grade ≥3 drug-related anemia” value is listed as 8%, the “Patients with grade ≥3 drug-related dehydration” value is 4% and the “Patients with grade ≥3 drug-related fatigue” value stood at 4%. In the data set “Safety and tolerability” (24 patients), the “Patients with grade ≥3 drug-related peripheral edema” value is on record as 4%, the “Patients with grade ≥3 drug-related vomiting” value is 4% and the “Patients with vomiting leading to dose modification” value is 8%. For the same compound, in “Safety and tolerability” (safety population N = 24), the “AE leading to discontinuation” value is reported as 7 (29) n (%), the “Any AE” value is on record as 24 (100) n (%), the “Any drug-related AE” value was 20 (83) n (%) and the “Any drug-related grade ≥3 AE” value is on record as 5 (21) n (%). In addition, in the data set “Safety and tolerability” (safety population N = 24), the “Any drug-related serious AE” value was 2 (8) n (%), the “Any grade ≥3 AE” value was 13 (54) n (%), the “Any serious AE” value is given as 12 (50) n (%) and the “Any-grade drug-related AE: anemia” value is listed as 4 (17) n (%). Moreover, in the data set “Safety and tolerability” (safety population N = 24), the “Any-grade drug-related AE: asthenia” value is on record as 2 (8) n (%), the “Any-grade drug-related AE: chills” value is 2 (8) n (%), the “Any-grade drug-related AE: constipation” value is 2 (8) n (%) and the “Any-grade drug-related AE: decreased appetite” value is reported as 3 (13) n (%). Further, in the data set “Safety and tolerability” (safety population N = 24), the “Any-grade drug-related AE: diarrhea” value is on record as 3 (13) n (%), the “Any-grade drug-related AE: fatigue” value is on record as 6 (25) n (%), the “Any-grade drug-related AE: nausea” value is 12 (50) n (%) and the “Any-grade drug-related AE: thrombocytopenia” value is 2 (8) n (%). In addition, in the data set “Safety and tolerability” (safety population N = 24), the “Any-grade drug-related AE: vomiting” value is 14 (58) n (%), the “Any-grade drug-related AE: weight loss” value is 4 (17) n (%), the “Grade ≥3 drug-related AE: anemia” value is given as 2 (8) n (%) and the “Grade ≥3 drug-related AE: dehydration” value is reported as 1 (4) n (%). Also, in “Safety and tolerability” (safety population N = 24), the “Grade ≥3 drug-related AE: fatigue” value is recorded as 1 (4) n (%), the “Grade ≥3 drug-related AE: peripheral edema” value is 1 (4) n (%), the “Grade ≥3 drug-related AE: vomiting” value is reported as 1 (4) n (%) and the On-study deaths was 3 (13) n (%). Besides, in the data set “Safety and tolerability” (safety population N = 24, includes follicular rash, intermittent dark skin lesion, macular rash, maculopapular rash, pruritus), the “Any-grade drug-related AE: rash” value was 5 (21) n (%). The Absolute oral bioavailability in data set [2] (226 adult cancer patients, immediate-release capsules, estimated) is recorded as 60%. Also, the “Dose and time dependence of PK” value in data set [2] is “dose‐ and time‐independent PK”. The “Biopharmaceutics Classification System (BCS) class” value in data set [3] is reported as “class 3”. Besides, the Solubility entry in data set [4] was “highly soluble”. Besides, in data set [5] (ANOVA analysis, period 2 (day 15) vs period 1 (day 1)), the “Ratio of period 2 AUC to period 1 AUC (period effect)” value amounted to 2.21. For the same compound, in data set [5] (fed vs fasted), the “Delay of median Tmax under fed conditions compared with fasted state” value is “approximately 3 hours”, the “Reduction in peak plasma concentration (Cmax)” value was found to be 69% and the “Reduction in total systemic exposure (AUC)” value is reported as 28%. In data set [5] (setting [8]), the “Least-squares geometric mean ratio (90%CI) of AUC0-216 (test/reference)” value is 0.72 (0.58‐0.89) and the “Least-squares geometric mean ratio (90%CI) of Cmax (test/reference)” value was 0.31 (0.21‐0.45). This compound showed a half-life in data set [5] (day 1, fasted) of 189 h. Also, the half-life in data set [5] (day 1, fed) was 198 h. In addition, in data set [5] (fasted (reference)), the AUC(0-t) was 1470 ng·h/mL and the Cmax was 77 ng/mL. Moreover, in data set [5] (fed (test)), the AUC(0-t) stood at 999 ng·h/mL and the Cmax amounted to 22.8 ng/mL. Further, the Tmax in data set [5] (fasted (reference), immediate-release capsule) came out at 1.02 h. In data set [5] (fed (test, high-calorie high-fat meal)), the time of peak concentration (Tmax) was 4 h. In addition, the Permeability entry in data set [6] was “moderate”.
Take `CS(=O)(=O)CCNCc1ccc(-c2ccc3ncnc(Nc4ccc(OCc5cccc(F)c5)c(Cl)c4)c3c2)o1` [lapatinib]: the “Change in bioavailability when administered with a high-fat breakfast” value in data set [7] is recorded as “large increases”.
